Assay results taken from ChEMBL document CHEMBL5715953, “A Potent, Selective, and Cell-Active Inhibitor of Human Type I Protein Arginine Methyltransferases” (ACS Chem Biol, 2016).
Calls of active or inactive are those of the source. No cut-off for these calls is given here.

Experiments:
[1] = target: T1, Protein arginine N-methyltransferase 1 (Homo sapiens, UniProt Q99873); experiment: Inhibition of human PRMT1 using (3H) methylated biotin labelled peptide as substrate in presence of 3H-SAM by scintillation proximity assay
[2] = target: T2, Protein arginine N-methyltransferase 3 (Homo sapiens, UniProt O60678); experiment: Inhibition of human PRMT3 using (3H) methylated biotin labelled peptide as substrate in presence of 3H-SAM by scintillation proximity assay
[3] = target: T3, Histone-arginine methyltransferase CARM1 (Homo sapiens, UniProt Q86X55); experiment: (§1) Inhibition of human PRMT4 using (3H) methylated biotin labelled peptide as substrate in presence of 3H-SAM by scintillation proximity assay
T3 sequence (Q86X55 whole entry): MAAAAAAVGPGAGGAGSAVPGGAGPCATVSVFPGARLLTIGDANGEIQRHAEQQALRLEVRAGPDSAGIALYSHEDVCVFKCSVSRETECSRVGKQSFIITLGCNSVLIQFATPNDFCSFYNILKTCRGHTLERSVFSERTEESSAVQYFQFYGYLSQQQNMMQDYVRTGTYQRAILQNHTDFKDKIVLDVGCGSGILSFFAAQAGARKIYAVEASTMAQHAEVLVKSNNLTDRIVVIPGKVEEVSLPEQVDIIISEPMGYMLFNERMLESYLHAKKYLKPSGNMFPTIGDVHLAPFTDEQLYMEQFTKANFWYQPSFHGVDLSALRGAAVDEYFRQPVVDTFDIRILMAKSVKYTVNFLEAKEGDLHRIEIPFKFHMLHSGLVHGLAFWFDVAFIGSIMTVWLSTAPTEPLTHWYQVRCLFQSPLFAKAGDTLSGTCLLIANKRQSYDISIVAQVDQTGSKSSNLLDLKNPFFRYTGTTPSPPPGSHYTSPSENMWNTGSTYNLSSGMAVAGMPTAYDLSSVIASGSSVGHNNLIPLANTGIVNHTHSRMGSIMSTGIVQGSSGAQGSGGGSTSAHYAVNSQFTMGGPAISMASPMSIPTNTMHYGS
Outline: (§2)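 Scintillation proximity assay: 3H-SAM as methyl donor, with non-tritiated SAM added when needed. The 3H-methylated biotinylated peptide is captured on streptavidin/scintillant-coated plates and read as counts per minute. IC50 comes from compound titration under balanced conditions, with substrate and cofactor at their Km values. Run in triplicate, mean ± SD. Ki is derived from IC50.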

[4] = target: T4, Protein arginine N-methyltransferase 6 (Homo sapiens, UniProt Q96LA8); experiment: Inhibition of human PRMT6 using (3H) methylated biotin labelled peptide as substrate in presence of 3H-SAM by scintillation proximity assay
[5] = target: T5, Protein arginine N-methyltransferase 8 (Homo sapiens, UniProt Q9NR22); experiment: Inhibition of human PRMT8 using (3H) methylated biotin labelled peptide as substrate in presence of 3H-SAM by scintillation proximity assay
Outline: as §2, with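 “IC50. A lower enzyme level (5 nM) is used for some potent compounds.” for “IC50.”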

[6] = target: T1, Protein arginine N-methyltransferase 1; experiment: Binding affinity to human PRMT1 assessed as inhibition constant using (3H) methylated biotin labelled peptide as substrate in presence of 3H-SAM by scintillation proximity assay
Target sequence in this assay (Q99873 whole entry): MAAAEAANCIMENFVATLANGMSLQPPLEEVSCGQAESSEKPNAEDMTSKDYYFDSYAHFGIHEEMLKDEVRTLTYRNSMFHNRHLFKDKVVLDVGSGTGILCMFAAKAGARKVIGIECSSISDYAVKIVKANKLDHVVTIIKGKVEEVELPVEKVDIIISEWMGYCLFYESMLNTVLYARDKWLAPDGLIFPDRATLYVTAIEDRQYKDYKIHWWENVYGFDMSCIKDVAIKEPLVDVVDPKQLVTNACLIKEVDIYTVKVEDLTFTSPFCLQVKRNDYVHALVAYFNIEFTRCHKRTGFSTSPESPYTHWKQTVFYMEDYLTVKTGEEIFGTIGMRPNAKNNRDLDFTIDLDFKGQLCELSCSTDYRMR

[7] = target: T2, Protein arginine N-methyltransferase 3; experiment: Binding affinity to human PRMT3 assessed as inhibition constant using (3H) methylated biotin labelled peptide as substrate in presence of 3H-SAM by scintillation proximity assay
Target sequence in this assay (O60678 whole entry): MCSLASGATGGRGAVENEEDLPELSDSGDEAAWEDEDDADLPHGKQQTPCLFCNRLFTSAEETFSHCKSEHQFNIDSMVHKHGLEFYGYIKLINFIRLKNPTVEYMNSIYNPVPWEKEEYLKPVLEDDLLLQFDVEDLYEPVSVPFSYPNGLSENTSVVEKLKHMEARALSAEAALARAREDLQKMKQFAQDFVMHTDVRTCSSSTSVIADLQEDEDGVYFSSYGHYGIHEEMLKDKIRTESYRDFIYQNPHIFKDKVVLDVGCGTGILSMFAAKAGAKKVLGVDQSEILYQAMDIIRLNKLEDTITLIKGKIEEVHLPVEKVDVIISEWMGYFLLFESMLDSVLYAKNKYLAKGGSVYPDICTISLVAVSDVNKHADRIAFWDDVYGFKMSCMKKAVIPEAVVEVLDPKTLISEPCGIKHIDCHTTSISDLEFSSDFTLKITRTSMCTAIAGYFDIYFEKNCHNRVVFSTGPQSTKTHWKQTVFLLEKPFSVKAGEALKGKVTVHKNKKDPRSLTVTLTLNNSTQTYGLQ

[8] = target: T3, Histone-arginine methyltransferase CARM1; experiment: Binding affinity to human PRMT4 assessed as inhibition constant using (3H) methylated biotin labelled peptide as substrate in presence of 3H-SAM by scintillation proximity assay
[9] = target: T4, Protein arginine N-methyltransferase 6; experiment: Binding affinity to human PRMT6 assessed as inhibition constant using (3H) methylated biotin labelled peptide as substrate in presence of 3H-SAM by scintillation proximity assay
Outline: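 Scintillation proximity assay with 3H-SAM as methyl donor, topped up with unlabelled SAM when needed. The methylated biotinylated peptide was captured on streptavidin/scintillant-coated plates and counted as cpm. IC50 came from compound titration at Km concentrations of both peptide substrate and SAM, in triplicate, reported as mean ± SD. Ki was calculated from IC50.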
Target sequence in this assay (Q96LA8 whole entry): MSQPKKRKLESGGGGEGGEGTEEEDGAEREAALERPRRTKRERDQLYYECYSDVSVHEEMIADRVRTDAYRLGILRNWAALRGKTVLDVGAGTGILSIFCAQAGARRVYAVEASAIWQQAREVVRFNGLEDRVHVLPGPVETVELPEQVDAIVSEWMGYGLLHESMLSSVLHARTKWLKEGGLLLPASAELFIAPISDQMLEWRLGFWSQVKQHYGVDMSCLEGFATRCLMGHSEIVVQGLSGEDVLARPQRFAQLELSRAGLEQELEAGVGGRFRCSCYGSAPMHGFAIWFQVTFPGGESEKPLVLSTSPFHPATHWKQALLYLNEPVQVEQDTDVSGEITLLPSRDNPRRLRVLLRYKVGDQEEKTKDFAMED

[10] = target: T5, Protein arginine N-methyltransferase 8; experiment: Binding affinity to human PRMT8 assessed as inhibition constant using (3H) methylated biotin labelled peptide as substrate in presence of 3H-SAM by scintillation proximity assay
Outline: as §2, with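 “IC50. A lower enzyme level (5 nM) is used for some potent compounds.” for “IC50.”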
Target sequence in this assay (Q9NR22 whole entry): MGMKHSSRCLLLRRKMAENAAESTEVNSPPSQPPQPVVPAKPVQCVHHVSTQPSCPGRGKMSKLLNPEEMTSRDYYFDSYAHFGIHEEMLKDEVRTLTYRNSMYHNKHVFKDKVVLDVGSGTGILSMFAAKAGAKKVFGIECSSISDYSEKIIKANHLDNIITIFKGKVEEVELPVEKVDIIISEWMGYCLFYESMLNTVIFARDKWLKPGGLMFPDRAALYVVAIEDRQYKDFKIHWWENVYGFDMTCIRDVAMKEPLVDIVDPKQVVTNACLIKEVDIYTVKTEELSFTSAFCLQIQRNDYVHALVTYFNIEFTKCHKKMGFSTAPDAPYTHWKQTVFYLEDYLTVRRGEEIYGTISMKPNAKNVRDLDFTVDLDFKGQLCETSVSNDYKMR

[11] = target: Protein arginine N-methyltransferase 5 (Homo sapiens) (UniProt O14744); experiment: Inhibition of human PRMT5 using (3H) methylated biotin labelled peptide as substrate in presence of 3H-SAM by scintillation proximity assay
Sequence of Protein arginine N-methyltransferase 5 (Homo sapiens) (O14744 whole entry): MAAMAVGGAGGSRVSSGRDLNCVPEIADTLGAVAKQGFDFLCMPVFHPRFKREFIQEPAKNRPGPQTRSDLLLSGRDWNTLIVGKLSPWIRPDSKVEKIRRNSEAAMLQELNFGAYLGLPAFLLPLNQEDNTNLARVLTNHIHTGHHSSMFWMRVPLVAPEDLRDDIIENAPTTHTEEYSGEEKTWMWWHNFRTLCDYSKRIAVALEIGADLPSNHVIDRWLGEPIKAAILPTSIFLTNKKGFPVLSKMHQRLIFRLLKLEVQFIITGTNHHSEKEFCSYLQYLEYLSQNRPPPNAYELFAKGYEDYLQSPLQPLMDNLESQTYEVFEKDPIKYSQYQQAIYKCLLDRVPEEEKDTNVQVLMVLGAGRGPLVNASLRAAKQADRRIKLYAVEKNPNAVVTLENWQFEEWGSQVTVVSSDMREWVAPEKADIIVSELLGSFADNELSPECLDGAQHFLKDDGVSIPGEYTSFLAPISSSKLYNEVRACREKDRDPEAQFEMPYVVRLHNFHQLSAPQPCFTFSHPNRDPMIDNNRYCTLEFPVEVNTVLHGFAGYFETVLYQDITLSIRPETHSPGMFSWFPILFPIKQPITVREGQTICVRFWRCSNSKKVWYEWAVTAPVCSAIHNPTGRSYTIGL
Outline: as §2, with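 “IC50. A lower enzyme level (5 nM) is used for some potent compounds.” for “IC50.”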

[12] = target: T6, Protein arginine N-methyltransferase 9 (Homo sapiens) (UniProt Q6P2P2); experiment: Inhibition of human PRMT9 using (3H) methylated biotin labelled peptide as substrate in presence of 3H-SAM by scintillation proximity assay
T6 sequence (whole entry): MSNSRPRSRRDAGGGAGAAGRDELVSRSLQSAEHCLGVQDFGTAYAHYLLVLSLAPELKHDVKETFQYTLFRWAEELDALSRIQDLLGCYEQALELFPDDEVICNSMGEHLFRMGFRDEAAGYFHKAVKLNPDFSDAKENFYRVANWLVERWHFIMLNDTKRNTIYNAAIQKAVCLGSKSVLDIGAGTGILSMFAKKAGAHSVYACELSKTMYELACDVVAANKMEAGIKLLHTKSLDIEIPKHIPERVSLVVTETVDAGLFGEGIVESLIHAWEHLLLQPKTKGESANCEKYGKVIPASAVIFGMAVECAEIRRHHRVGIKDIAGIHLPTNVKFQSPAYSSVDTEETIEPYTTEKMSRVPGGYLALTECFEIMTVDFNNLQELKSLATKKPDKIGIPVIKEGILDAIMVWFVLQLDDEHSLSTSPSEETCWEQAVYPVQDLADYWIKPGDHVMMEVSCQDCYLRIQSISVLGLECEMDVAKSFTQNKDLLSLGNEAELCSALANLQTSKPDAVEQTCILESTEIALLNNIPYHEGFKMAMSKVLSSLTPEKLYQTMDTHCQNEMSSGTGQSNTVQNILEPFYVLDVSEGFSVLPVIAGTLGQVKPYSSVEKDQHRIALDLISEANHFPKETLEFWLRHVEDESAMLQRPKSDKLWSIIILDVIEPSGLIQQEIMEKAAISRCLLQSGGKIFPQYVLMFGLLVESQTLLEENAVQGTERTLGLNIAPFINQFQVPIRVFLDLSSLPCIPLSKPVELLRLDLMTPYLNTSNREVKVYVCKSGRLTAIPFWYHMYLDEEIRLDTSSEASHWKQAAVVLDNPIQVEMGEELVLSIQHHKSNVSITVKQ
Outline: as §2, with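 “IC50. A lower enzyme level (5 nM) is used for some potent compounds.” for “IC50.”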

[13] = target: T7, Protein arginine N-methyltransferase 7 (Homo sapiens) (UniProt Q9NVM4); experiment: Inhibition of human PRMT7 using (3H) methylated biotin labelled peptide as substrate in presence of 3H-SAM by scintillation proximity assay
T7 sequence (whole entry): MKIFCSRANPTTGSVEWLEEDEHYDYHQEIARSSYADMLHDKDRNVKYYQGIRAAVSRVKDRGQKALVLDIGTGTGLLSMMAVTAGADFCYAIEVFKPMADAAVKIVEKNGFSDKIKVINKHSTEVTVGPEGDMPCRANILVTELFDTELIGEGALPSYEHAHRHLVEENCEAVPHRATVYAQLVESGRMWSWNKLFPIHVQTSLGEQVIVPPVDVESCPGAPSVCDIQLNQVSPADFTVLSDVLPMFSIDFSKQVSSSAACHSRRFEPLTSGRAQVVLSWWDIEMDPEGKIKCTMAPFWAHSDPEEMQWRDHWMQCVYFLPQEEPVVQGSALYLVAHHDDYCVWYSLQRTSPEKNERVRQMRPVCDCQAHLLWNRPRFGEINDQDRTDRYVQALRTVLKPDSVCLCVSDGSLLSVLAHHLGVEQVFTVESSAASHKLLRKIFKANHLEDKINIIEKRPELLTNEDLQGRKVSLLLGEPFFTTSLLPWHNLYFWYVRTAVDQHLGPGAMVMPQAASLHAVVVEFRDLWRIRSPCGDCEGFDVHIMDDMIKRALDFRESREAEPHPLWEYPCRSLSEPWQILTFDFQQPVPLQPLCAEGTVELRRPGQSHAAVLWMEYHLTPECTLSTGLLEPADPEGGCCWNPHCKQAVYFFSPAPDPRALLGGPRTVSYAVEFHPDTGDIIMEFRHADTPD
Outline: as §2, with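 “IC50. A lower enzyme level (5 nM) is used for some potent compounds.” for “IC50.”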

[14] = target: T8, Histone-arginine methyltransferase CARM1 (Homo sapiens) (UniProt Q86X55); experiment: as §1; outline: as §2
T8 sequence (whole entry): T3 sequence (Q86X55 whole entry)

[15] = target: T1, Protein arginine N-methyltransferase 1; experiment: Inhibition of PRMT1 in human MCF7 cells assessed as decrease in H4R3me2a level incubated for 48 hrs by Western blotting analysis; format: cell-based
Target sequence in this assay (Q99873 whole entry, looked up): as the sequence (Q99873 whole entry) above

HEK293 [16] = experiment: Cytotoxicity in human HEK293 cells assessed as inhibition of cell growth at 1 uM incubated for 4 days by phase contrast cell imaging analysis; format: toxicity, cell-based; conditions: hek293, 96 h, time 4 day
HFF = experiment: Cytotoxicity in human HFF cells assessed as cell confluency at <=1 uM incubated for 96 hrs by phase contrast cell imaging analysis; format: toxicity, cell-based
[17] = target: T4, Protein arginine N-methyltransferase 6; experiment: Inhibition of human PRMT6 using (3H) methylated biotin labelled peptide as substrate incubated for 30 mins in presence of 3H-SAM by scintillation proximity assay
Target sequence in this assay (Q96LA8 whole entry): as the sequence (Q96LA8 whole entry) above

[18] = target: T4, Protein arginine N-methyltransferase 6; experiment: Inhibition of human PRMT6 assessed as inhibition constant in presence of cofactor SAM
Target sequence in this assay (Q96LA8 whole entry): as above

[19] = target: T4, Protein arginine N-methyltransferase 6; experiment: Inhibition of human PRMT6 assessed as inhibition constant using peptide as substrate
Target sequence in this assay (Q96LA8 whole entry): as above

[20] = target: T3, Histone-arginine methyltransferase CARM1; experiment: Inhibition of human PRMT4 assessed as inhibition constant in presence of cofactor SAM
[21] = target: T3, Histone-arginine methyltransferase CARM1; experiment: Inhibition of human PRMT4 assessed as inhibition constant using peptide as substrate
[22] = target: T5, Protein arginine N-methyltransferase 8; experiment: Inhibition of human PRMT8 assessed as inhibition constant in presence of cofactor SAM
Target sequence in this assay (Q9NR22 whole entry): as the sequence (Q9NR22 whole entry) above

[23] = target: T5, Protein arginine N-methyltransferase 8; experiment: Inhibition of human PRMT8 assessed as inhibition constant using peptide as substrate
Target sequence in this assay (Q9NR22 whole entry): as above

MCF7 = experiment: Antiproliferative activity against human MCF7 cells assessed as decrease in cell number at 0.1 uM incubated for 10 days by vybrant dye cycle green/ Enzo-nuclear-ID red staining based live cell imaging analysis relative to control; format: functional; parameters: scale not given: the % may be the effect or the level left; conditions: time 10 day
[24] = target: E3 ubiquitin-protein ligase UHRF1 (Homo sapiens) (UniProt Q96T88)
Sequence of E3 ubiquitin-protein ligase UHRF1 (Homo sapiens) (Q96T88 whole entry): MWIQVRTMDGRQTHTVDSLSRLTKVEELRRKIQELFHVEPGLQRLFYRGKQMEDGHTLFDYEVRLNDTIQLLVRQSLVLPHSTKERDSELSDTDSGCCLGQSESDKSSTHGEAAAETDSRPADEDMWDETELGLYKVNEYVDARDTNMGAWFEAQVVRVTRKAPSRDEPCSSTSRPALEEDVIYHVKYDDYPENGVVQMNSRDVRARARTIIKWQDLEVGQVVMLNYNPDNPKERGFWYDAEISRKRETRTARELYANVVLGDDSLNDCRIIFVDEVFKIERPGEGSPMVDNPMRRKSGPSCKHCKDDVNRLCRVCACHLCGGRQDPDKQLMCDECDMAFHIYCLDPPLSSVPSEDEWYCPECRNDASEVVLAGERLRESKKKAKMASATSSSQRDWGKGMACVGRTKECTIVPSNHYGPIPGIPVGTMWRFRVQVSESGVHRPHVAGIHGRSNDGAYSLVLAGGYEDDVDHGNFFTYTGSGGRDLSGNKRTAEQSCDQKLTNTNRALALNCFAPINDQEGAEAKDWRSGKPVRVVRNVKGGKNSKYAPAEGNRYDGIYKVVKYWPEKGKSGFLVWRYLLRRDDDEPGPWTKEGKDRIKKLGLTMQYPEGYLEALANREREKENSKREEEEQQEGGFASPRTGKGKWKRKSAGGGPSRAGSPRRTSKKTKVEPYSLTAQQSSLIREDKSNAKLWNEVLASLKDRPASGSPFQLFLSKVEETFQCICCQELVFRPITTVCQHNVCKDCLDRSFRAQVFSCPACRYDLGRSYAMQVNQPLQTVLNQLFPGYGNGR

Peregrin (Homo sapiens) = Peregrin (Homo sapiens) (UniProt P55201)
Sequence of Peregrin (Homo sapiens) (P55201 whole entry): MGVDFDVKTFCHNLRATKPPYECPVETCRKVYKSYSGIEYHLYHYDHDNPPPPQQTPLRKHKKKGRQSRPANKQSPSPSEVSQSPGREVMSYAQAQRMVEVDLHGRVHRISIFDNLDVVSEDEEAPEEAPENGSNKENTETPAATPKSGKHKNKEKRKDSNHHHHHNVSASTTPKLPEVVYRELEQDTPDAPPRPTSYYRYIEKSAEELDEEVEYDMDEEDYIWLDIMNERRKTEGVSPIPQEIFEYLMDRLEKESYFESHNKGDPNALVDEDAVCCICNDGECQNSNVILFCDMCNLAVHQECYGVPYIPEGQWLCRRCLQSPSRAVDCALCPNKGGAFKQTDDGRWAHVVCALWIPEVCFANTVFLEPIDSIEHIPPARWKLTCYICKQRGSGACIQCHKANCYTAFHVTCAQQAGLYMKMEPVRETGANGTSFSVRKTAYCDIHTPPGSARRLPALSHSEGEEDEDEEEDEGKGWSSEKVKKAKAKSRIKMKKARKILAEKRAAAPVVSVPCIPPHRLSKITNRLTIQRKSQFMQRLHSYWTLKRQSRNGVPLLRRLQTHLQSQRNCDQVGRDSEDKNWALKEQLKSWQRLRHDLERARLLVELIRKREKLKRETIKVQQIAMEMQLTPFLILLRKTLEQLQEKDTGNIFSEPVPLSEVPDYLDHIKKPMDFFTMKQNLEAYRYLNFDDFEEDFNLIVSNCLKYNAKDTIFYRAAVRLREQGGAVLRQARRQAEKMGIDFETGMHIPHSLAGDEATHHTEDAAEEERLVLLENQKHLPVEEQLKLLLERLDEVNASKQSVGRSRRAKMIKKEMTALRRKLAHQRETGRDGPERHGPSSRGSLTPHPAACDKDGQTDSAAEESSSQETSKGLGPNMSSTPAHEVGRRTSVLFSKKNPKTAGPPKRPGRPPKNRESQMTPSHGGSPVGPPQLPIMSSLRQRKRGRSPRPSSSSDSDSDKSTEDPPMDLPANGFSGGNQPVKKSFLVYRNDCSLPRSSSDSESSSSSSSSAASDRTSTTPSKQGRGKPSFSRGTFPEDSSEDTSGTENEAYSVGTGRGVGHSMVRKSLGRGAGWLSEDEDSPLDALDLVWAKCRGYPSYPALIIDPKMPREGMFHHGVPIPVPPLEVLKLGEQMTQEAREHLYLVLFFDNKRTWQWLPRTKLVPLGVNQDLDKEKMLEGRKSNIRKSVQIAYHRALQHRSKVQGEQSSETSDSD

[25] = target: WD repeat-containing protein 5 (Homo sapiens) (UniProt P61964)
[26] = target: Growth/differentiation factor 2 (Homo sapiens) (UniProt Q9UK05)
Sequence of Growth/differentiation factor 2 (Homo sapiens) (Q9UK05 whole entry, the tested form may be a part): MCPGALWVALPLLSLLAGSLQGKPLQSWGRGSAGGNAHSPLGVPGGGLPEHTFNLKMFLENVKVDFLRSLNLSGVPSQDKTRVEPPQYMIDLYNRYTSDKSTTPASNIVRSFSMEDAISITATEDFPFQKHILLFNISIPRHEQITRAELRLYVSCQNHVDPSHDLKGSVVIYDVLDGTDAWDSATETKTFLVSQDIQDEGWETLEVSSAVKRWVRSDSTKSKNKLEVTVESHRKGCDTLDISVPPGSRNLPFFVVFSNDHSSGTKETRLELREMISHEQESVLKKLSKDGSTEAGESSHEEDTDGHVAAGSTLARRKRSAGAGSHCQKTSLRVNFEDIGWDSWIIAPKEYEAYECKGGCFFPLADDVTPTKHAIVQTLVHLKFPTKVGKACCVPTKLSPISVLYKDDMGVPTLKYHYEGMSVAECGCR

[27] = target: Tudor domain-containing protein 3 (Homo sapiens) (UniProt Q9H7E2)
[28] = target: AT-rich interactive domain-containing protein 4A (Homo sapiens) (UniProt P29374)
[29] = target: RNA-binding protein FXR1 (Homo sapiens) (UniProt P51114)
[30] = target: Polycomb protein EED (Homo sapiens) (UniProt O75530)
[31] = target: Staphylococcal nuclease domain-containing protein 1 (Homo sapiens) (UniProt Q7KZF4)
HEK293 [32] = conditions: Homo sapiens, dose 333.0 nM, time 20.0 hrs
HEK293 [33] = conditions: Homo sapiens, dose 1000.0 nM, time 20.0 hrs

## CN(CCN)Cc1n[nH]nc1-c1cccc(C(F)(F)F)c1
[1]
  IC50: > 20000 nM
[2]
  IC50: > 100000 nM
[3]
  IC50: > 75000 nM
[4]
  IC50: 230 nM
[5]
  IC50: 3000 nM
[6]
  Ki: > 10000 nM
[7]
  Ki: > 50000 nM
[8]
  Ki: > 37500 nM
[9]
  Ki: 110 nM
[10]
  Ki: 1500 nM
[11]
  inhibition: inactive
[12]
  inhibition: inactive
[13]
  inhibition: inactive

## CC(C)Oc1ccc(-c2c[nH]cc2CN(C)CCO)cc1
[1]
  inhibition: inactive
[2]
  inhibition: inactive
[14]
  inhibition: inactive
[4]
  inhibition: inactive
[5]
  inhibition: inactive
[11]
  inhibition: inactive
[12]
  inhibition: inactive
[13]
  inhibition: inactive
[15]
  inhibition: inactive

## CC(C)Oc1ccc(-c2c[nH]cc2CN(C)CCN)cc1
HEK293 [16]
  Activity: Toxic
HFF
  Activity: Non-Toxic
[3]
  IC50: 83 nM
[5]
  IC50: 5 nM
[8]
  Ki: 23 nM
[10]
  Ki: 1.3 nM
[17]
  IC50: Not Active
[18]
  IC50: Not Active
[19]
  IC50: Not Active
[20]
  IC50: Not Active
[21]
  IC50: Not Active
[22]
  IC50: Not Active
[23]
  IC50: Not Active
MCF7
  Activity: 30%
[24]
  ΔTm: -1.5 °C
Peregrin (Homo sapiens)
  ΔTm: -0.3 °C
[25]
  ΔTm: -1.3 °C
[26]
  ΔTm: -3 °C
[27]
  deltaTm: inactive
[28]
  deltaTm: inactive
[29]
  deltaTm: inactive
[30]
  deltaTm: inactive
[31]
  deltaTm: inactive
HEK293 [32]
  inhibition: Active
HEK293 [33]
  inhibition: Active

## CC(C)Oc1ccc(-c2c[nH]cc2C(=O)N(C)CCN)cc1
[1]
  inhibition: inactive
[2]
  inhibition: inactive
[14]
  inhibition: inactive
[4]
  inhibition: inactive
[5]
  inhibition: inactive
[11]
  inhibition: inactive
[12]
  inhibition: inactive
[13]
  inhibition: inactive
[15]
  inhibition: inactive

## CC(C)Oc1ccc(-c2c[nH]cc2CN(C)CC(N)=O)cc1
[1]
  inhibition: inactive
[2]
  inhibition: inactive
[14]
  inhibition: inactive
[4]
  inhibition: inactive
[5]
  inhibition: inactive
[11]
  inhibition: inactive
[12]
  inhibition: inactive
[13]
  inhibition: inactive
[15]
  inhibition: inactive

## CN(CCN)Cc1c[nH]cc1-c1cccc(C(F)(F)F)c1
[4]
  IC50: 9 nM
[5]
  IC50: 42 nM
[9]
  Ki: 3 nM
[10]
  Ki: 17 nM
[11]
  inhibition: inactive
[12]
  inhibition: inactive
[13]
  inhibition: inactive
